High-throughput results (PubChem)
NPY Y1 blocker: antagonists of human neuropeptide Y receptor Y1; HEK293-CNG Y1 cells, membrane potential fluorescence; NPY at EC95, then isoproterenol; inhibition, % at 3.6 µM; hit rate 1% among 200,000;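 active = inhibition above the campaign mean inhibition of all tested compounds plus 3 SD, cut at about 20% in these data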
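Test system – HEK293 Y1/CNG channel cell line · Also added – NPY agonist 25 nM, then isoproterenol 1 µM plus Ro 20-1724 25 µM · Compound dosing – one concentration, 3.6 µM, in 0.4% DMSO · Schedule – compound incubation 1 h at room temperature, readout 45 min post-stimulation · Technique – fluorescence, membrane potential probe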
NPY-Y2 PAM-ag: potentiates or activates human NPY-Y2 receptor. P49146. cells expressing NPY-Y2, potentiator/agonist read-out. activation, % at 3.6 µM. hit rate 0.45% among 220,000. AID 1359; in the data active = activation above about 27%;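 also: cells stimulated with NPY near EC25 plus isoproterenol at EC100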
Target sequence (P49146 whole entry, looked up): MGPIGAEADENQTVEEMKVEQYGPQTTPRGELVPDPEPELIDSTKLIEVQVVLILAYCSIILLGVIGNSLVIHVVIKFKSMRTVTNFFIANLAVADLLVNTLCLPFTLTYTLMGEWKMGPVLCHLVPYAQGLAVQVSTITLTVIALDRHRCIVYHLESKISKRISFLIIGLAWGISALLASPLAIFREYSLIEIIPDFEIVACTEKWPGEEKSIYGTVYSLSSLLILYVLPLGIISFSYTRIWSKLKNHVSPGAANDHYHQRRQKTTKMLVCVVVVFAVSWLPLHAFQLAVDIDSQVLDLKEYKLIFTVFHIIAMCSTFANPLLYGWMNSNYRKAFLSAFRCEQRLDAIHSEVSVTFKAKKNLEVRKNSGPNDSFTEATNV
Tb hexokinase: T. brucei hexokinase 1 inhibition. recombinant TbHK1, G6PDH-coupled NADH A340. hit rate 0.11% among 220,000. inhibition, % at 10 µM. AID 1430;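 active = inhibition of 50% or more in the single-dose primary screen; inactive = inhibition below 50%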
Calpain2 inh: blocks pig calpain II enzyme activity; purified calpain II, fluorogenic peptide substrate, 30 min; inhibition, % at 16 µM; hit rate 0.37% among 220,000; AID 1236;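 active = inhibition above about 50%, limit read from the data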
NPY-Y1 PAM-ag: potentiates or activates human NPY-Y1 receptor | NPY-Y1 expressing cells, potentiator/agonist activation | P25929 | hit rate 0.37% among 220,000 | activation, % at 3.6 µM; in the data active = activation above about 33%, passing the limit was not always enough;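 also: cells stimulated with NPY at EC10 then isoproterenol at EC100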
NPY Y2 blocker: NPY-Y2 (human) receptor antagonism | NPY-Y2 expressing cells, antagonist mode | inhibition, % at 2.7 µM | hit rate 0.99% among 140,000
NPY1 antag conf: confirmation of human neuropeptide Y receptor Y1 antagonists. inhibition, % at 3.6 µM. AID 1254. hit rate 21% among 1,200. shares compounds with NPY Y1 blocker. HEK293-CNG NPY-Y1, membrane potential fluorescence, cAMP; NPY challenge against isoproterenol-raised cAMP; in the data active = inhibition above about 20%
NPY2 antag ctr: counter-screen for NPY-Y1 antagonists: human NPY-Y2 antagonism; shares compounds with NPY Y1 blocker; HEK293 NPY-Y2 CNG membrane potential fluorescence; cells given NPY, then isoproterenol; inhibition, % at 3.6 µM; hit rate 28% among 1,200; AID 1255
A number is an active result; . = inactive; / = not tested or not shown; ! = a repeat was not active. Compounds with a hit are over-represented: about 2.3% of the library has one in this group of screens. Rule as the data show it, unless noted: active = inhibition above about 17%; inactive = the rest.

SMILES	NPY Y1 blocker	NPY-Y2 PAM-ag	Tb hexokinase	Calpain2 inh	NPY-Y1 PAM-ag	NPY Y2 blocker	NPY1 antag conf	NPY2 antag ctr
COc1ccc(CN2C(=O)c3ccccc3C2C(=O)NC2CCCCCC2)c(OC)c1 (configuration not stated)	24.3	.	.	.	.	/	.	.
Cc1oc2c(c1C(=O)c1ccc(Cl)cc1)C(=O)C(=O)c1ccccc1-2	26	.	.	62	.	.	.	.
CC(=O)Oc1ccc(C(=O)[C@H]2[C@H]3C(=O)N(c4ccc(C)cc4C)C(=O)[C@H]3[C@@H]3C=CC=NN32)cc1	/	.	.	.	.	/	/	/
CCOc1ccccc1-c1nn2c(Cc3ccccc3)nnc2s1	52.2	.	.	.	.	.	31.8	59.3
Cc1ccc2nc(N/C(=N/S(=O)(=O)c3cccs3)c3ccccc3Cl)sc2c1	.	.	.	.	.	/	/	/
CCN(CC)S(=O)(=O)c1cc(C(=O)O)ccc1OC	/	.	.	.	.	/	/	/
CO/N=C/c1ccc(Sc2ccccc2)c([N+](=O)[O-])c1	.	.	.	.	.	.	/	/
CC1Cc2ccccc2N1C(=O)COC(=O)CCc1nc2ccccc2c(=O)[nH]1 (configuration not stated)	.	.	.	.	.	/	/	/
O=C(O)CCCCCCC1C(=O)NC(=O)N1CCC(O)C1CCCCC1 (configuration not stated)	24	.	.	.	.	.	28	21
CCCCNC(=O)N1CCc2ccccc2C1	.	.	.	.	.	.	/	/
Cc1ccc(-n2c(-c3ccccc3)c[n+]3c2CCc2ccccc2-3)c(C)c1	58.3	.	.	.	.	/	32.1	.
O=C(NCC1CCCO1)c1cc(NS(=O)(=O)c2cccs2)cc(NS(=O)(=O)c2cccs2)c1 (configuration not stated)	.	.	.	.	.	/	/	/
CCOC(=O)c1cnn(-c2nc(-c3ccccc3)cs2)c1C(F)(F)F	20.2	.	.	.	.	.	.	.
Cc1ccccc1CSCCNC(=O)CSCc1ccc([N+](=O)[O-])cc1	20.3	.	.	.	.	.	.	.
COc1ccc(OC)c(Nc2cc(-c3ccccc3)nc(N)n2)c1	42	.	.	.	.	.	.	.
Cc1ccc(Cl)cc1NC(=S)N(CCN(C)C)C(C)c1ccccn1 (configuration not stated)	.	.	.	.	.	/	/	/
CCc1ncc(C(=O)c2ccc(OC)cc2)n1C	29	.	.	.	.	.	.	.
O=C(Nc1ccc(F)cc1)c1sccc1SCc1cccc(C(F)(F)F)c1	25	.	.	.	.	.	.	.
CC(c1cccs1)N(C(=O)Nc1ccccc1)C1CCCCC1 (configuration not stated)	.	.	.	.	.	.	/	/
CN(CCO)CCC(=O)NC1(C)CS(=O)(=O)CC1S(=O)(=O)O (configuration not stated)	/	.	.	.	.	/	/	/
COc1ccc(C2C(C(=O)c3cccs3)=C(O)C(=O)N2c2cccc(C)n2)cc1 (configuration not stated)	/	.	.	.	.	/	/	/
COc1ccc(Br)cc1CNC(=O)CCc1nc(-c2ccc(C)cc2)no1	21	.	.	.	.	.	.	.
CC(C)CCNC(=O)/C=C/c1ccc(Br)cc1	20	.	.	.	.	.	.	.
CCN(CC)CCOC(=O)c1ccc(NC(=O)CNC(=O)C2CCCCC2)cc1	.	.	.	.	.	.	/	/
CC(C)/C(=N\NS(=O)(=O)c1ccc(Br)cc1)c1cccs1	.	.	.	.	.	/	/	/
SMILES	NPY Y1 blocker	NPY-Y2 PAM-ag	Tb hexokinase	Calpain2 inh	NPY-Y1 PAM-ag	NPY Y2 blocker	NPY1 antag conf	NPY2 antag ctr
COc1ccc(-n2nnnc2-c2cccc(OC)c2)cc1	24	.	.	.	.	.	.	29
C=CCNCCCCOc1c(Cl)cc(C)cc1Br	20.8	.	.	.	.	.	.	17.8
CCCCOc1ccc(C(=O)NC)cc1	.	.	.	.	.	.	/	/
O=C(Nc1cccc(Cl)c1)c1csc(-c2ccccc2)n1	22.7	.	.	.	.	.	.	.
COc1cc(C(C(=O)NC2CCCCC2)N(Cc2ccco2)C(=O)c2cnccn2)cc(OC)c1OC (configuration not stated)	.	.	.	.	.	/	/	/
Cc1ccc(C)c(NC(=O)CN(C)C(=O)c2cc3ccccc3o2)c1	.	.	.	.	.	/	/	/
COc1ccc(CCNC(=O)C(=O)N/N=C/c2cccs2)cc1OC	.	.	.	.	.	/	/	/
O=C(CSCc1ccc(Cl)cc1)N/N=C/c1ccccc1	.	.	.	.	.	.	/	/
COc1ccc(-c2cc(C(F)(F)F)n3nc(C(=O)NCc4ccco4)cc3n2)cc1	24.5	.	.	.	.	.	.	.
CC1CCCC(NC(=O)CSc2ccc(F)cc2)C1C (configuration not stated)	67	.	.	.	.	/	.	.
O=C(O)c1ccccc1N(Cc1ccccc1)C(=O)CO/N=C/c1ccccc1	22	.	.	.	.	.	.	.
N[C@@H](Cc1cc(I)c(Oc2ccc(O)c(I)c2)c(I)c1)C(=O)O	59!	.	.	.	.	.	.	.
CCN(C(=O)COC(=O)c1ccc2c(=O)n3c(nc2c1)CCC3)C1CCS(=O)(=O)C1 (configuration not stated)	.	.	.	.	.	/	/	/
CC(C)CN1CCN(Cc2cccn2-c2ccc(Cl)cn2)CC1CCO (configuration not stated)	33	.	.	.	.	/	.	.
CN(O)/C=N/C(=S)Nc1ccc(Cl)cc1Cl	.	.	.	.	.	/	/	/
OCC1(Cc2ccccc2Cl)CCN(C/C=C/c2ccccc2)CC1	27	.	.	.	.	/	.	.
CN(C)c1cc(NC(=O)CNC(C)(C)CC(C)(C)C)c2ccccc2n1	28	.	.	.	.	/	23	42
CCOc1ccc(-c2cc(CCCC(=O)Nc3cccc(OC)c3)no2)cc1	21	.	.	.	.	.	.	21
COC(=O)[C@@]1(Cc2ccc(OC)cc2)[C@H]2c3cc(C(=O)N4CCCC4)n(CCO)c3C[C@H]2CN1C(=O)c1ccccc1	.	.	.	.	.	.	/	/
Cn1c(/C=N/Nc2nc3ccccc3[nH]2)nc2ccccc21	.	.	.	.	.	/	/	/
COc1ccc(NS(=O)(=O)c2cccc(NC(=O)C34CCC(CC3)C4)c2)cc1	.	.	.	.	.	.	/	/
COc1ccccc1N1C(=O)c2ccc(C(=O)Nc3nccs3)cc2C1=O	.	.	.	.	.	/	/	/
C[C@H]1CC[C@H]2C(=O)N3[C@H](c4ccccc4Br)[C@@H](C)CC[C@H]3C(=O)N2[C@@H]1c1ccccc1Br	28	.	.	.	.	.	.	.
